Experiment [1] addresses T1, Potassium voltage-gated channel subfamily KQT member 2 (Homo sapiens, UniProt O43526). Nature of the experiment: Activation of human Kv7.2 expressed in CHO cells assessed as increase in current amplitude at 10 uM measured at holding potential of 0 mV by whole cell patch clamp electrophysiology assay relative to control. Type of experiment: cell-based. The gist of the method:
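Transiently transfected CHO cells expressing human Kv7.2, whole-cell patch clamp at 20–22°C in HEPES-buffered saline pH 7.4. Cells held at −80 mV and ramped −80 to +20 mV over 3 s, before and during 10 μM drug. Ramp current at 0 mV taken as drug/control ratio; mean ± SEM of ≥3 cells, ≥2 transfections.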
(In patch-clamp work, channel activity is measured electrically.)

For experiment [2], the target named is T1, Potassium voltage-gated channel subfamily KQT member 2. Nature of the experiment: Activation of human Kv7.2 expressed in CHO cells assessed as increase in current amplitude at 10 uM measured at holding potential of -40 mV by whole cell patch clamp electrophysiology assay relative to control. Type of experiment: cell-based. Summed up: (§1)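 CHO cells transiently co-transfected (Lipofectamine 2000, 4 μg total cDNA, EGFP marker) with human channel cDNA in pcDNA3.1, recorded 24 h later. Whole-cell patch clamp at 20–22°C, 3–5 MΩ pipettes, perfused extracellular solution pH 7.4. Held at −80 mV; 3-s ramps −80 to +20 mV ± 10 μM drug. Current at −40 mV with vs without drug expressed as ratio; ≥3 cells from ≥2 transfections, mean ± SEM.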

The subject of experiment [3] is Potassium voltage-gated channel subfamily KQT member 2 (Homo sapiens), O43526 [W236L]. Nature of the experiment: Activation of human Kv7.2 W236L mutant expressed in CHO cells assessed as channel current amplitude at 10 uM measured at holding potential of -40 mV by whole cell patch clamp electrophysiology assay. In kind it is cell-based. The gist of the method:
as §1

The subject of experiment [4] is Potassium voltage-gated channel subfamily KQT member 2 (Homo sapiens), O43526 [F168L]. The experiment is described as follows: Activation of ICA-insensitive human Kv7.2 F168L mutant expressed in CHO cells assessed as increase in channel current amplitude at 10 uM measured at holding potential of -40 mV by whole cell patch clamp electrophysiology assay. Type of experiment: cell-based. The gist of the method:
as §1

Experiment [5] is described as follows: Photostability of compound in pH 7.4 buffer assessed as compound degradation at 100 ug/ml incubated for 6 hrs under natural solar light-irradiation by HPLC analysis relative to control. Summed up:
(§2)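 DMSO solutions diluted in pH 7.4 buffer, held in 1 cm quartz cells and exposed to natural daylight. Light-shielded controls kept at 37°C in foil. Aliquots drawn at set intervals and parent compound loss measured by UHPLC: C18 column, 0.1% TFA water/acetonitrile gradient, 45°C, detection at 254 nm.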

Experiment [6] is described as follows: Photostability of compound in pH 7.4 buffer assessed as compound degradation at 100 ug/ml incubated for 2 hrs under natural solar light-irradiation by HPLC analysis relative to control. The gist of the method:
as §2

Experiment [7] is described as follows: Photostability of compound in pH 7.4 buffer assessed as compound degradation at 100 ug/ml incubated for 4 hrs under natural solar light-irradiation by HPLC analysis relative to control. Summed up: as §2

The source made the active and inactive calls. The rule behind the calls is not given here.

T1 sequence (O43526 whole entry): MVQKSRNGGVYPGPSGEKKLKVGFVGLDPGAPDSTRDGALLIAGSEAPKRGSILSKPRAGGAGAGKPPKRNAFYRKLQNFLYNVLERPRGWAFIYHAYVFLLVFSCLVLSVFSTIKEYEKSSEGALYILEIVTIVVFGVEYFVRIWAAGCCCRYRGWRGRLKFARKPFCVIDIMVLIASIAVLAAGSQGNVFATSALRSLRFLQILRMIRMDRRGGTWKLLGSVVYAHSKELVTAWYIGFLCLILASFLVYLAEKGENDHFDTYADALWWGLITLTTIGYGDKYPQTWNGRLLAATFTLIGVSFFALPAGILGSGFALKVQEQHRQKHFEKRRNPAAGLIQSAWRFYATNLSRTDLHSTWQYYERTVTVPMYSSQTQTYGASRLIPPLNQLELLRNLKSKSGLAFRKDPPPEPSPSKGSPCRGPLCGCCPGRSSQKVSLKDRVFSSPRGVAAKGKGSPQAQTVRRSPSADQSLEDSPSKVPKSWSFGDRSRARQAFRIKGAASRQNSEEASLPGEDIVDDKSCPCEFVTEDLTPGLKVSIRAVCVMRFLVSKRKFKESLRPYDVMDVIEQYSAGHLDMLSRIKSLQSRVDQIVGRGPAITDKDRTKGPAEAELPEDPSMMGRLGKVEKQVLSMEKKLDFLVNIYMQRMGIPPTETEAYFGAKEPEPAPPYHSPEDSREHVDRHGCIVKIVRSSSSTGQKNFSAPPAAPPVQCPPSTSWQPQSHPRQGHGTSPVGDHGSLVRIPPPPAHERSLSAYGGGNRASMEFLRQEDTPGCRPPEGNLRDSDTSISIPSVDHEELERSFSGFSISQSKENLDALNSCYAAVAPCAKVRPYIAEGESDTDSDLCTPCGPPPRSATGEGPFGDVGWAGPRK
Potassium voltage-gated channel subfamily KQT member 2 (Homo sapiens), O43526 [W236L], sequence (O43526 whole entry W236L): as the sequence (O43526 whole entry) above, with W236L counted along it
Potassium voltage-gated channel subfamily KQT member 2 (Homo sapiens), O43526 [F168L], sequence (O43526 whole entry F168L): as the sequence (O43526 whole entry) above, with F168L counted along it

In the case of `O=S(=O)(Nc1ccc2c(c1)CCN2CCc1ccc(F)cc1)C1CCCCC1`, the outcome in experiment [1] and in experiment [2] was inactive.

On to `CC(C)CS(=O)(=O)Nc1ccc2c(c1)CCN2Cc1ccc(F)cc1`, for which the outcome in experiment [1] and in experiment [2] was inactive.

Turning to `CCCCCCC(=O)Nc1ccc2c(ccn2Cc2ccc(OCOC)cc2)c1`, the result in experiment [1] and in experiment [2] was inactive.

Regarding `COc1ccc(CN2c3ccc(NS(=O)(=O)C4CCCCC4)cc3CC2C)cc1` (racemic), the outcome in experiment [1] and in experiment [2] was inactive.

As for `COc1ccc(Cn2ccc3cc(NS(=O)(=O)C4CCCCC4)ccc32)cc1`, the outcome in experiment [1] and in experiment [2] was inactive.

With `CC1(C)[C@@H]2CC[C@@]1(CS(=O)(=O)Nc1ccc3c(c1)CCN3Cc1ccc(F)cc1)C(=O)C2`, the result in experiment [1] and in experiment [2] was inactive.

On to `CCCCN(C)CC(=O)Nc1ccc2c(ccn2Cc2ccc(C(F)(F)F)cc2)c1`, for which the result in experiment [1] and in experiment [2] was inactive.

With `O=C(Nc1ccc(Cl)nc1)c1ccc(F)c(F)c1`, the outcome in experiment [3], in experiment [1] and in experiment [2] was Active. The outcome in experiment [4] was inactive.

In the case of `O=S(=O)(CCC1CCCCC1)Nc1ccc2c(ccn2Cc2ccc(F)cc2)c1`, the outcome in experiment [1] and in experiment [2] was inactive.

For the molecule `CCCCNCC(=O)Nc1ccc2c(ccn2Cc2ccc(C(F)(F)F)cc2)c1`, the result in experiment [1] and in experiment [2] was inactive.

Regarding `CCOC(=O)Nc1ccc2c(c1)CCN2Cc1ccc(F)cc1`, the outcome in experiment [1] and in experiment [2] was inactive.

On to `O=C(Nc1ccc2c(c1)CCN2Cc1ccc(F)cc1)C1CCCCC1`, for which the outcome in experiment [1] and in experiment [2] was inactive.

`O=C(Nc1ccc2c(c1)CCN2Cc1ccc(F)cc1)NC1CCCCC1`: the outcome in experiment [1] and in experiment [2] was inactive.

As to `CCCCCCC(=O)Nc1ccc2c(c1)CCC/C2=C\c1ccc(C(F)(F)F)cc1`, the outcome in experiment [1] and in experiment [2] was inactive.

Regarding `O=C(CC1CCCCC1)Nc1ccc2c(c1)CCN2Cc1ccc(F)cc1`, the result in experiment [1] and in experiment [2] was inactive.

In the case of `O=C(c1ccc(F)cc1)N1CCc2cc(NS(=O)(=O)C3CCCCC3)ccc21`, the outcome in experiment [1] and in experiment [2] was inactive.

With `CC(C)(C)CNC(=O)Nc1ccc2c(c1)CCN2Cc1ccc(F)cc1`, the result in experiment [1] and in experiment [2] was inactive.

With `O=S(=O)(Nc1ccc2c(c1)CCN2Cc1ccc(F)cc1F)C1CCCCC1`, the Drug degradation was over 99% in experiment [5], 33.5% in experiment [6] and 81.7% in experiment [7]. The result in experiment [1] was Active. Further, in experiment [2], the outcome was inactive.

For the molecule `CC1CC(C)CN(S(=O)(=O)Nc2ccc3c(c2)CCN3Cc2ccc(F)cc2)C1` (stereo unspecified), the outcome in experiment [1] and in experiment [2] was inactive.

Turning to `O=S(=O)(Nc1ccc2c(ccn2Cc2ccc(C(F)(F)F)cc2)c1)C1CCCCC1`, the result in experiment [1] and in experiment [2] was inactive.

Consider `CCCCCCC(=O)Nc1ccc2c(c1)CCCC2Cc1ccc(C(F)(F)F)cc1` (racemic), for which the result in experiment [1] and in experiment [2] was inactive.

`O=S(=O)(Nc1ccc2c(c1)CCN2Cc1ccc(C(F)(F)F)cc1)C1CCCCC1`: the outcome in experiment [1] and in experiment [2] was inactive.

`CC(C)(C)CNC(=N)Nc1ccc2c(c1)CCN2Cc1ccc(F)cc1`: the outcome in experiment [1] and in experiment [2] was inactive.

In the case of `CCCCCCC(=O)Nc1ccc2c(ccn2Cc2ccc(O)cc2)c1`, the outcome in experiment [1] and in experiment [2] was inactive.

With `CC(C)[C@H]1CC[C@H](C)C[C@@H]1OC(=O)Nc1ccc2c(c1)CCN2Cc1ccc(F)cc1`, the outcome in experiment [1] and in experiment [2] was inactive.

In the case of `COc1ccc(CN2CCc3cc(NS(=O)(=O)C4CCCCC4)ccc32)cc1`, the values for the Drug degradation in experiment [5], in experiment [6] and in experiment [7] were over 99%, 37.5% and 84.7%, respectively. Besides, in experiment [1], the outcome was Active. Also, in experiment [2], the result was inactive.

In the case of `CCCCS(=O)(=O)Nc1ccc2c(c1)CCN2Cc1ccc(F)cc1`, the outcome in experiment [1] and in experiment [2] was inactive.

Consider `CCCCCCC(=O)Nc1ccc2c(c1)CCC/C2=C/c1ccc(C(F)(F)F)cc1`, for which the outcome in experiment [1] and in experiment [2] was inactive.

As for `O=S(=O)(Nc1ccc2c(c1)CCN2Cc1ccc(F)cc1)N1CCCCCC1`, the result in experiment [1] and in experiment [2] was inactive.

As for `O=S(=O)(Nc1ccc2c(c1)CCN2Cc1ccc(F)cc1)c1ccccc1`, the outcome in experiment [1] and in experiment [2] was inactive.

`CC1(C)[C@H]2CC[C@]1(CS(=O)(=O)Nc1ccc3c(c1)CCN3Cc1ccc(F)cc1)C(=O)C2`: the result in experiment [1] and in experiment [2] was inactive.

Take `CCCCCCS(=O)(=O)Nc1ccc2c(c1)CCN2Cc1ccc(F)cc1`: the result in experiment [1] and in experiment [2] was inactive.

For the molecule `O=S(=O)(Nc1ccc2c(c1)CCN2Cc1ccc(F)c(F)c1)C1CCCCC1`, the result in experiment [1] and in experiment [2] was inactive.

With `O=S(=O)(Nc1ccc2c(ccn2Cc2ccc(F)cc2)c1)C1CCCCC1`, the Drug degradation came out at 23.1% in experiment [5], 6.46% in experiment [6] and 15.8% in experiment [7]. For the same molecule, the outcome in experiment [1] was Active. Moreover, in experiment [2], the outcome was inactive.

As for `CCOC(=O)Nc1ccc(NCc2ccc(F)cc2)nc1N`, the result in experiment [1] and in experiment [2] was Active.

Consider `O=S(=O)(Nc1ccc2c(c1)CCN2Cc1ccc(C(F)(F)F)cc1C(F)(F)F)C1CCCCC1`, for which the outcome in experiment [1] and in experiment [2] was inactive.

On to `O=[N+]([O-])c1cc(Br)ccc1CN1CCc2cc(NS(=O)(=O)C3CCCCC3)ccc21`, for which, in experiment [1], the outcome was Active. Moreover, the outcome in experiment [2] was inactive.

On to `CC(=O)Nc1ccc2c(c1)CCN2Cc1ccc(F)cc1`, for which the outcome in experiment [1] and in experiment [2] was inactive.

`CCCCCCCCCCCCCCCC(=O)Nc1ccc2c(ccn2Cc2ccc(C(F)(F)F)cc2)c1`: the outcome in experiment [1] and in experiment [2] was inactive.

Turning to `O=C(Cc1ccc(Cl)cc1)N1CCc2cc(NS(=O)(=O)C3CCCCC3)ccc21`, the result in experiment [1] and in experiment [2] was inactive.
